Laboratory results published in ChEMBL document CHEMBL3763115, “Silibinin derivatives as anti-prostate cancer agents: Synthesis and cell-based evaluations” (Eur J Med Chem, 2016).

How the values were obtained:
[1] = Cell cycle arrest in human PC3 cells assessed as accumulation at S phase at 20 uM after 30 hrs by propidium iodide staining based flow cytometry (reference value: 5%); format: functional; conditions: PC-3
Outline: (§1)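 PC-3 cells (RPMI-1640, 10% FBS), 200,000 per well, allowed 3 h to attach, then exposed to compound with DMSO as vehicle control. Attached and floating cells collected at 24 and 30 h, fixed in cold 80% ethanol for 30 min at 4 °C, treated with RNase for 30 min at 37 °C, and stained with propidium iodide. DNA content read by flow cytometry within 0.5–1 h.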

[2] = Cell cycle arrest in human PC3 cells assessed as accumulation at G0/G1 phase at 20 uM after 30 hrs by propidium iodide staining based flow cytometry (reference value: 55%); format: functional; conditions: PC-3; outline: as §1
PC-3 [3] = assay: Induction of apoptosis in human PC3 cells assessed as apoptotic cells at 40 uM after 16 hrs by F2N12S/Sytox A advanced staining based flow cytometry (reference value: 3%); format: functional
PC-3 [4] = assay: Induction of apoptosis in human PC3 cells assessed as necrotic cells at 40 uM after 16 hrs by F2N12S/Sytox A advanced staining based flow cytometry (reference value: 11%); format: functional
PC-3 [5] = assay: Induction of apoptosis in human PC3 cells assessed as apoptotic cells at 10 uM after 16 hrs by F2N12S/Sytox A advanced staining based flow cytometry (reference value: 3%); format: functional
LNCaP [6] = assay: Antiproliferative activity against human LNCAP cells assessed as reduction in cell viability after 3 days by WST-1 cell proliferation assay; format: functional, cell-based; conditions: 72 h
Outline: (§2)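 Cells from ATCC; PC-3 and LNCaP grown in RPMI-1640, DU145 in EMEM, each with 10% FBS and 1% penicillin/streptomycin, 37 °C, 5% CO2. 3,200 cells per well, treated at 5 concentrations for 3 days with 0.25% DMSO as vehicle control. WST-1 reagent added, 3 h at 37 °C, absorbance read at 430 nm. IC50 from linear fit of at least five doses, mean of at least triplicates.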

PC-3 [7] = assay: Induction of apoptosis in human PC3 cells assessed as necrotic cells at 20 uM after 16 hrs by F2N12S/Sytox A advanced staining based flow cytometry (reference value: 11%); format: functional
[8] = Potency index, ratio of silibinin IC50 to compound IC50 for antiproliferative activity against human DU145 cells; format: functional, DU-145
Outline: (§3)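 Ratio of silibinin IC50 to derivative IC50. Both come from the 3-day WST-1 assay run in parallel (5 doses, absorbance at 430 nm, IC50 from linear fit, at least triplicates).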

[9] = Cell cycle arrest in human PC3 cells assessed as accumulation at M phase at 20 uM after 30 hrs by propidium iodide staining based flow cytometry (reference value: 5%); format: functional; conditions: PC-3; outline: as §1
[10] = Antiproliferative activity against human DU145 cells assessed as reduction in cell viability after 3 days by WST-1 cell proliferation assay; format: functional, cell-based; conditions: DU-145, 72 h; outline: as §2
PC-3 [11] = assay: Induction of apoptosis in human PC3 cells assessed as viable cells at 20 uM after 16 hrs by F2N12S/Sytox A advanced staining based flow cytometry (reference value: 86%); format: functional; conditions: PC-3, 16 h, read-out: Activity
PC-3 [12] = assay: Induction of apoptosis in human PC3 cells assessed as viable cells at 40 uM after 16 hrs by F2N12S/Sytox A advanced staining based flow cytometry (reference value: 86%); format: functional; conditions: PC-3, 16 h, read-out: Activity
PC-3 [13] = assay: Induction of apoptosis in human PC3 cells assessed as apoptotic cells at 30 uM after 16 hrs by F2N12S/Sytox A advanced staining based flow cytometry (reference value: 3%); format: functional
PC-3 [14] = assay: Induction of apoptosis in human PC3 cells assessed as viable cells at 10 uM after 16 hrs by F2N12S/Sytox A advanced staining based flow cytometry (reference value: 86%); format: functional; conditions: PC-3, 16 h, read-out: Activity
PC-3 [15] = assay: Induction of apoptosis in human PC3 cells assessed as apoptotic cells at 20 uM after 16 hrs by F2N12S/Sytox A advanced staining based flow cytometry (reference value: 3%); format: functional
[16] = Cell cycle arrest in human PC3 cells assessed as accumulation at M phase at 20 uM after 24 hrs by propidium iodide staining based flow cytometry (reference value: 8%); format: functional; conditions: PC-3; outline: as §1
PC-3 [17] = assay: Induction of apoptosis in human PC3 cells assessed as viable cells at 30 uM after 16 hrs by F2N12S/Sytox A advanced staining based flow cytometry (reference value: 86%); format: functional; conditions: PC-3, 16 h, read-out: Activity
PC-3 [18] = assay: Induction of apoptosis in human PC3 cells after 16 hrs by F2N12S/Sytox A advanced staining based flow cytometry; format: functional, cell-based
[19] = Potency index, ratio of silibinin IC50 to compound IC50 for antiproliferative activity against human PC3 cells; format: functional, PC-3; outline: as §3
[20] = Antiproliferative activity against human PC3 cells assessed as reduction in cell viability after 3 days by WST-1 cell proliferation assay; format: functional, cell-based; conditions: PC-3, 72 h; outline: as §2
PC-3 [21] = assay: Induction of apoptosis in human PC3 cells assessed as viable cells at 50 uM after 16 hrs by F2N12S/Sytox A advanced staining based flow cytometry (reference value: 86%); format: functional; conditions: PC-3, 16 h, read-out: Activity
[22] = Cell cycle arrest in human PC3 cells assessed as accumulation at S phase at 20 uM after 24 hrs by propidium iodide staining based flow cytometry (reference value: 8%); format: functional; conditions: PC-3; outline: as §1
PC-3 [23] = assay: Induction of apoptosis in human PC3 cells assessed as apoptotic cells at 50 uM after 16 hrs by F2N12S/Sytox A advanced staining based flow cytometry (reference value: 3%); format: functional
PC-3 [24] = assay: Induction of apoptosis in human PC3 cells assessed as necrotic cells at 30 uM after 16 hrs by F2N12S/Sytox A advanced staining based flow cytometry (reference value: 11%); format: functional
LNCaP [25] = assay: Potency index, ratio of silibinin IC50 to compound IC50 for antiproliferative activity against human LNCAP cells; format: functional; outline: as §3
PC-3 [26] = assay: Induction of apoptosis in human PC3 cells assessed as necrotic cells at 10 uM after 16 hrs by F2N12S/Sytox A advanced staining based flow cytometry (reference value: 11%); format: functional
PC-3 [27] = assay: Induction of apoptosis in human PC3 cells assessed as necrotic cells at 50 uM after 16 hrs by F2N12S/Sytox A advanced staining based flow cytometry (reference value: 11%); format: functional
[28] = Cell cycle arrest in human PC3 cells assessed as accumulation at G0/G1 phase at 20 uM after 24 hrs by propidium iodide staining based flow cytometry (reference value: 49%); format: functional; conditions: PC-3; outline: as §1
[29] = Cell cycle arrest in human PC3 cells assessed as accumulation at G2 phase at 20 uM after 24 hrs by propidium iodide staining based flow cytometry (reference value: 34%); format: functional; conditions: PC-3; outline: as §1
[30] = Cell cycle arrest in human PC3 cells assessed as accumulation at G2 phase at 20 uM after 30 hrs by propidium iodide staining based flow cytometry (reference value: 30%); format: functional; conditions: PC-3; outline: as §1

For `CCOc1cc(O)c2c(=O)c(O)c(-c3ccc4c(c3)OC(c3ccc(O)c(OC)c3)C(CO)O4)oc2c1` (stereo not given), the Activity [1] was 6%, the Activity [2] was 61% and the Activity (PC-3 [3]) was 71%. The Activity (PC-3 [4]) was 25%, the Activity (PC-3 [5]) was 9% and the IC50 (LNCaP [6]) was 2.58 µM. For the same compound, the Activity (PC-3 [7]) was 13%, the “Ratio IC50” value [8] was 12 and the Activity [9] was 6%. The IC50 [10] was 7.59 µM, the viability at 20 µM (PC-3 [11]) was 49% and the viability at 40 µM (PC-3 [12]) was 4%. For the same compound, the Activity (PC-3 [13]) was 68%, the viability at 10 µM (PC-3 [14]) was 84% and the Activity (PC-3 [15]) was 38%. The Activity [16] was 7%, the viability at 30 µM (PC-3 [17]) was 11% and the Activity (PC-3 [18]) was “Dose-dependent effect”. For the same compound, the “Ratio IC50” value [19] was 22, the IC50 [20] was 3.25 µM and the viability at 50 µM (PC-3 [21]) was 7%. The Activity [22] was 7%, the Activity (PC-3 [23]) was 66% and the Activity (PC-3 [24]) was 25%. The “Ratio IC50” value (LNCaP [25]) was 17, the Activity (PC-3 [26]) was 7% and the Activity (PC-3 [27]) was 27%. The Activity [28] was 62%, the Activity [29] was 23% and the Activity [30] was 25%.
